# Assay outcomes (PubChem)
# UBC13 polyUb – human UBC13 polyubiquitination inhibition; P61088; UBC13 polyubiquitin chain formation, TR-FRET; inhibition, % at 20 µM; hit rate 0.47% among 330,000; AID 485273; in the data active = inhibition above about 45%, passing the limit was not always enough; inconclusive = no clear call, values can overlap the other calls
# PHOSPHO1 inh – blocks human PHOSPHO1 phosphatase activity | Q8TCT1 | recombinant PHOSPHO1, absorbance phosphatase assay | inhibition, % at 13.3 µM | hit rate 1.1% among 290,000; in the data active = inhibition above about 60%
# procasp3 activ – procaspase-3 (human) activation; AID 463141; recombinant procaspase-3 D3A, Ac-DEVD-pNA absorbance 405 nm; hit rate 0.11% among 330,000; activation, % at 8.5 µM;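 active = activation above the mean of all tested compounds plus 3 SD, cut at about 21% in these data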;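 note: 0% = DMSO alone and 100% = DMSO wells spiked with extra 5 µM PC-3 D3A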
# Target sequence (P42574 whole entry D9A/D28A/D175A): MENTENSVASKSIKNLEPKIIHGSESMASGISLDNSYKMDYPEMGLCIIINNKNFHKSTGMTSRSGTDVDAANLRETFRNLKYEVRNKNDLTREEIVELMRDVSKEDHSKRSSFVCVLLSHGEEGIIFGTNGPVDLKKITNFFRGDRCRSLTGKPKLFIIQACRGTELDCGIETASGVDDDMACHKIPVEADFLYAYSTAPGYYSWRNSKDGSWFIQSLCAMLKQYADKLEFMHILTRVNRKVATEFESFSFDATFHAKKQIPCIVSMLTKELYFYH
#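 Assay system – Procaspase-3 D3A mutant · Benchmarks – DMSO low control, extra-enzyme high control · Technique – 405 nm absorbance of p-nitroaniline, reads at 0 and 120 min · Doses – 8.5 µM nominal · Measure – % activation between DMSO and enzyme-spiked controls · Also added – Ac-DEVD-pNA chromogenic peptide substrate · Schedule – 1 h compound preincubation, 2 h substrate hydrolysis at 25 °C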
# proCasp7 act – counter-screen for procaspase-3 activators: activators of human procaspase-7; P55210; recombinant procaspase-7, Ac-DEVD-pNA absorbance 405 nm; D23A/D198A/D206A triple mutant, cannot self-cleave; scale: DMSO 0, 5 µM enzyme 100; activation, % at 8.5 µM; hit rate 0.093% among 330,000;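 active = percent activation above the screen-wide mean plus 3 SD, cut at about 25% in these data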
# Target sequence (P55210 whole entry D23A/D198A/D206A): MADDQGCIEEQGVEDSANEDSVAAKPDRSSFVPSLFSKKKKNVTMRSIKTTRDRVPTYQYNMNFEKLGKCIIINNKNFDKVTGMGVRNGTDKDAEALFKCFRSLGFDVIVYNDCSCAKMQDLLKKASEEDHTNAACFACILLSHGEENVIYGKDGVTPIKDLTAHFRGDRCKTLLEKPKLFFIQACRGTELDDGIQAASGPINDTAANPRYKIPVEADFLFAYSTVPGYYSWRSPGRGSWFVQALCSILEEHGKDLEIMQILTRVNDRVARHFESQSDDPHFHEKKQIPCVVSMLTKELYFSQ
#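 Assay system: Uncleavable procaspase-7 mutant enzyme; Input: 2 µM procaspase-7 mutant as dispensed; Also added: DEVD-pNA substrate; Medium: Zinc-free HEPES pH 7.4 with 300 mM NaCl, 0.01% Triton X-100; Timing: 1 h compound preincubation, 2 h substrate cleavage, 25 °C; Measured by: Epi-absorbance of released pNA at 405 nm, two timepoints.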
# IDE cell inh – inhibits human insulin-degrading enzyme in HEK cells; FAbetaB cleavage, fluorescence polarization; inhibition, % at 5.59 µM; hit rate 0.41% among 320,000; AID 434962;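 active = percent inhibition above the average of all tested compounds plus 3 SD, set per screening campaign, cut at about 16% in these data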;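 note: IDE supplied by intact live HEK cells; FP after avidin binding of uncleaved biotin substrate so inhibition keeps polarization high; 0% = DMSO wells and 100% = 60 µM reference IDE inhibitor Ii1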
# IDE cell activ – activators of human insulin-degrading enzyme in cells. hit rate 0.073% among 340,000. P14735. HEK cells, FAbeta-B cleavage, fluorescence polarization; 0% vehicle, 100% cell-free pure enzyme wells. activation, % at 5.96 µM. AID 493087;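 active = activation above the mean of all tested compounds plus 3 SD, set per screening campaign, cut at about 17% in these data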
# Casp3 UBC13 ctr – inhibits human caspase-3 in UBC13 counter-screen; shares compounds with UBC13 polyUb; Recombinant caspase-3, Caspase-Glo 3/7 luminescence, 60 min; inhibition, % at 20 µM; hit rate 4% among 1,400; AID 488856;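 active = mean inhibition across replicates above about 26%, limit read from the data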;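 note: plate controls were DMSO with caspase-3 for no effect and DMSO wells lacking enzyme for full effect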
# UBC13 confirm – human UBC13 polyubiquitin inhibition, confirmed; shares compounds with UBC13 polyUb; UBC13 polyubiquitination, TR-FRET, biochemical; inhibition, % at 10 µM; hit rate 68% among 1,400; AID 488859; in the data active = inhibition above about 45%; inconclusive = no clear call, values can overlap the other calls
# Numbers without * were called inactive; ? = inconclusive; nt = no result shown. Only some compounds are listed: those with a hit (about 1.9% of all), similar ones and a draw of the others.
SMILES,UBC13 polyUb,PHOSPHO1 inh,procasp3 activ,proCasp7 act,IDE cell inh,IDE cell activ,Casp3 UBC13 ctr,UBC13 confirm
CC(C)OP(=O)(OC(C)C)C1(NS(=O)(=O)c2ccc(Cl)cc2)C=C(Cl)C(=O)C(Cl)=C1,-20,45,-5,-3,-3,2,nt,nt
CSCCC(NC(=O)c1ccccc1Cl)C(=O)NNC(=O)c1csc(N2CCOCC2)n1 (stereo unspecified),50*,nt,11,4,0,-1,-2,57*
CCOC(=O)c1c(CN2CCCCC2)oc2ccc(O)cc12,53*,-18,2,-6,-1,3,0,54*
CCOC(=O)c1c(C(C)(C)C)oc2ccc(O)cc12,55*,20,3,-11,4,5,-5,54*
CCCC(=O)NC(c1ccc(Cl)cc1)c1ccc2cccnc2c1O (stereo unspecified),-13,25,2,-7,-5,-2,nt,nt
COc1ccc(-c2cc3ccccc3s2)cc1[C@H]1[C@H]2C=CC[C@@H](C)[C@@H]2C(=O)N1Cc1ccccc1,48*,31,8,-2,2,3,60*,34
COc1ccccc1OCCc1nnc(N)s1,17,3,0,4,-2,0,nt,nt
C=C(C)COc1ccc(-c2[nH]ncc2Oc2cccc(OC)c2)c(O)c1,68*,43,6,8,-4,11,-4,68*
CCCN(CCC)CCCNC(=O)c1cc2c(=O)n(CC)c3ccccc3c2s1,47*,29,4,-1,-3,-2,-4,35
Cc1ccc(C2C3=C(CC(C)(C)CC3=O)NC3=C2C(=O)c2ccccc23)cc1 (stereo unspecified),-8,-25,1,0,-2,9,nt,nt
C#CCOCCOCCOCCNc1nc(N2CCN(C(=O)[C@H]([C@@H](C)CC)n3cc([C@@H](N)CO)nn3)CC2)nc(N2CCN(C(=O)[C@H](Cc3cc4ccccc4[nH]3)n3cc([C@@H](N)C(C)CC)nn3)CC2)n1 (stereo partly specified),60*,28,-2,-4,3,nt,8,46*
O=C(c1cccc(S(=O)(=O)N2CCCC2)c1)N1CCCC(C(F)(F)F)C1 (stereo unspecified),73*,nt,4,1,-4,4,-3,109*
CCN1CCN(C(=O)c2cc3c(s2)-c2c(C)cccc2OC3)CC1,80*,12,6,0,1,-5,54*,76*
CCCCN1CCc2c1nc1ccc(Br)cc1c2N,55*,9,3,6,-3,-1,1,?
CCOC(=O)C1=C(CSc2nc3c(cc2C#N)CN(C)CC3)OC(N)=C(C#N)C1c1ccncc1 (stereo unspecified),-6,0,-7,-5,2,0,nt,nt
C#CCOCCOCCOCCNc1nc(N2CCN(C(=O)[C@H](CCCCN)n3cc([C@@H](N)C(C)CC)nn3)CC2)nc(N2CCN(C(=O)[C@H](CCCCN)n3cc([C@@H](N)CC(C)C)nn3)CC2)n1 (stereo partly specified),105*,22,3,-14,3,0,3,112*
O=C(c1ccccc1Cl)N1CCN(c2ncccn2)CC1,-3,nt,2,2,11,nt,nt,nt
COc1cc(OC)cc(C(=O)NC(C(=O)Nc2ccc3c(c2)OCO3)C(C)C)c1 (stereo unspecified),3,nt,-3,0,-5,-3,nt,nt
COc1ccc(NC(=O)CN(C)C(=O)c2cnc(Cl)c(Cl)c2)cc1,4,10,-4,-5,1,4,nt,nt
Cc1ccc(NC(=O)CSc2ccc(-c3ccccn3)nn2)c(C)c1,-6,13,2,-6,-2,5,nt,nt
CCN(CC)CCOC(=O)c1ccc(N/C=C(/C#N)c2nc(-c3ccc(OC)cc3)cs2)cc1,96*,-1,-2,-3,3,5,0,130*
COc1cccc(-c2sc3ccc(OC)cc3c2-c2ccc(OCCN(C)C)cc2)c1,84*,nt,-4,8,-1,7,0,90*
C=CC(=O)Nc1ccc(N(C)c2ccnc(Nc3ccc(N4CCN(C)CC4)cc3)n2)cc1,85*,nt,1,7,5,2,2,77*
Cc1c(CCOC(=O)C23CC4(C)CC(C)(CC(C)(C4)C2)C3)sc[n+]1CC(=O)c1ccccc1,70*,15,2,5,-5,10,-4,88*
Cc1nn(CC(=O)NC2(C#N)CCCCC2)c(C)c1[N+](=O)[O-],-2,nt,6,6,-1,2,nt,nt
SMILES,UBC13 polyUb,PHOSPHO1 inh,procasp3 activ,proCasp7 act,IDE cell inh,IDE cell activ,Casp3 UBC13 ctr,UBC13 confirm
COc1ccc(/C=N/Nc2cc(C)nc3ccc(Br)cc23)cc1,61*,11,-30,-23,-2,-3,4,85*
C/C(=N\NC(=O)c1ccc(Br)o1)c1cc2c(cc1NC(=O)CCC(=O)O)OCO2,-2,8,nt,nt,nt,-1,nt,nt
COc1cc(C(=O)Nc2cccc(-n3cnnn3)c2)cc(OC)c1OC,3,22,1,-7,10,-2,nt,nt
Cn1c(=O)cc(SCC(=O)NCCCN2CCN(c3ccc(F)cc3)CC2)c2ccccc21,82*,18,-4,-11,-3,1,-2,?
Cc1ccc(-n2nc3c4c(cccc4c2=O)-c2ccccc2-3)cc1,46*,18,-6,-8,1,5,8,39
Nc1c(Cl)ncnc1N/N=C/c1cccc(O)c1,62*,35,-1,-9,3,2,81*,-8
Cc1ccc(S(=O)(=O)N2CCC(C(=O)Nc3cc(C(F)(F)F)ccc3N3CCOCC3)CC2)cc1C,0,nt,11,9,0,3,nt,nt
Cc1ccc(C)c(OCC(O)CN2CCN(CCN3C(=O)c4cccc5cccc(c45)C3=O)CC2)c1 (stereo unspecified),84*,-5,-2,0,0,6,3,101*
OC(c1ccc(F)cc1)(C1CCCCC1)C(CN1CCOCC1)c1ccccc1 (stereo unspecified),-2,-13,2,15,0,7,nt,nt
O=C(C1CCC(CNS(=O)(=O)c2cccs2)CC1)N1CCCCC1 (stereo unspecified),0,-2,3,15,-5,-1,nt,nt
CCCCC(=O)OCC(=O)Nc1ccc(C)c(F)c1,11,36,-5,-4,2,9,nt,nt
Cc1cc(C)cc(NC(=O)Cn2ncn3c(cc4ccccc43)c2=O)c1,-1,3,-2,-9,-4,2,nt,nt
Cc1ccc(C)c(S(=O)(=O)c2c[nH]c(=S)[nH]c2=O)c1,45*,30,-3,-6,-2,6,0,?
